Assay results taken from article PMC6989153 (Molecular pharmaceutics, 2019).
Where two headings read alike, the source gives them in different places.

Legend:
HDL = test: Native gel electrophoresis of APC analogs in human plasma, HDL band; type: in vitro ADME; settings: incubated 4 hrs at 37°C, means ± SEM
Summary of the method: (§1)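 Fresh, unfrozen human plasma was incubated with test compound (100nM) with shaking for 4 h at 37°C. Samples in sample buffer were run on non-denaturing Tris-glycine gels at a common voltage and duration. Band position and intensity were read by fluorescence imaging or by radioactivity scanning, followed by Coomassie staining. Standards were mouse albumin, human LDL, human HDL, gamma-globulins, alpha1-acid glycoprotein and fatty acid-free HSA.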

LDL = test: Native gel electrophoresis of APC analogs in human plasma, LDL band; type: in vitro ADME; settings: incubated 4 hrs at 37°C, means ± SEM
Summary of the method: as §1

Albumin [1] = target: T1, Albumin (Homo sapiens, UniProt P02768); test: Native gel electrophoresis of APC analogs in human plasma, albumin band; type: in vitro ADME; settings: for Albumin (signal in band on native gel): incubated 4 hrs at 37°C, means ± SEM; for albumin binding: native gel analysis
Summary of the method: as §1

MDA-MB-231 breast cancer [2] = test: Tumor uptake kinetics in tumor-bearing flank xenografts; type: in vivo; settings: MDA-MB-231 flank xenografts, IVIS fluorescence imaging, three mice
[3] = type: in vivo, nude athymic mice; settings: for MRT (mean residence time): n=6
Summary of the method: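 Naive athymic nude mice (20–26 g) on standard chow received test compound by tail-vein injection: fluorescent analogs at 2.6μmol/kg, radioiodinated dose normalized to mass and body weight. Pre-dose blood was taken for background. Serial 10μL maxillary-puncture samples were collected into EDTA (n=6), and levels were read by fluorescence or gamma counting. Non-compartmental analysis gave clearance, AUC, AUMC and mean residence time, normalized to starting dose.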

[4] = target: fatty acid-free human serum albumin (HSA) (Homo sapiens, UniProt P02768); test: Equilibrium dialysis; type: binding; settings: PBS, 37°C
Summary of the method: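 Fatty acid-free HSA was dissolved in PBS and loaded into a rapid equilibrium dialysis chamber, with PBS in the collection well. The device was shaken at 37°C, and small aliquots were drawn from the collection well over time. Concentration was measured by UV absorbance, or by gamma counting for radioiodinated compound.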

Log D determination = type: physicochemical; settings: octanol/water, pH 7.4
Summary of the method: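 Test compound (radioiodinated, or fluorescent) was added to octanol and equilibrated overnight. An equal volume of distilled water at pH 7.4 was added, and the mixture was rotated at room temperature, protected from light, for 48 h. The phases were separated, and relative concentrations were measured by gamma counting (radioiodinated compound) or by fluorescence plate reader (fluorescent analogs).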

MDA-MB-231 breast cancer [5] = settings: post-injection, tumor-bearing mice; cited from earlier work
Albumin [6] = target: T1, Albumin; test: Partitioning in fresh unfrozen human plasma with intralipid, albumin binding; type: in vitro ADME
Summary of the method: (§2)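 Fresh, unfrozen human plasma was incubated with test compound plus varying intralipid (20% soybean oil, 1.2% egg yolk phospholipids, 2.25% glycerin emulsion), up to 20% v/v. Plasma partitioning runs were shaken for 4 h at 37°C, then ultracentrifuged at […] for 8 h. The layers were separated, and fluorescence (radiance efficiency) or radioactivity was measured in each, expressed as a percentage per fraction.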

lipoprotein fraction = type: in vitro ADME; settings: human plasma
Summary of the method: as §2

[7] = nude athymic mice, tail-vein injection
[8] = nude athymic mice, tail-vein injection, normalized to starting dose
[9] = athymic nude, mouse, whole blood, intravenous

T1 sequence (P02768 25-609): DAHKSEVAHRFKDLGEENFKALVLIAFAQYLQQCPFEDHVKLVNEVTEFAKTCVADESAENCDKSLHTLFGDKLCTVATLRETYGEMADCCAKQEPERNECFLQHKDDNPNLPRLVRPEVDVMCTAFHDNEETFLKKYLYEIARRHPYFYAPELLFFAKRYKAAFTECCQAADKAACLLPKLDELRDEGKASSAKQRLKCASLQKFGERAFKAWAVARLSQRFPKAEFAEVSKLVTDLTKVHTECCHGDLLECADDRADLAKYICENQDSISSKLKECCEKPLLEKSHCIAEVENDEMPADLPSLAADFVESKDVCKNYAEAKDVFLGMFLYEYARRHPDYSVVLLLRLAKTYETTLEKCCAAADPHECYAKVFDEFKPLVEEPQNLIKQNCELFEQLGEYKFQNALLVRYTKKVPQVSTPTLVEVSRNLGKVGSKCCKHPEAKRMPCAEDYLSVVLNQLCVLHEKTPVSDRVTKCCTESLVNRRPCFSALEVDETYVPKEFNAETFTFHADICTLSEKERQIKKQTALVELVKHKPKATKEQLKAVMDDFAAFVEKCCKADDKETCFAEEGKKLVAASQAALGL
Sequence of fatty acid-free human serum albumin (HSA) (P02768 25-609): as above

SMILES | HDL (signal in band on native gel) (HDL) | LDL (signal in band on native gel) (LDL) | Albumin (signal in band on native gel) (Albumin [1]) | albumin binding (Albumin [1]) [%] | MRT (mean residence time) [3, 7] [h] | AUC [3, 8] [h] | AUMC [3, 8] [hr^2] | CL [3, 8] [L/h] | Clearance [3, 8] [h⁻¹] | also measured
CN1/C(=C/C=C2\CCCC(/C=C/C3=[N+](C)c4ccccc4C3(C)C)=C2c2ccc(CCCCCCCCCCCCCCCCCCOP(=O)(O)OCC[N+](C)(C)C)cc2)C(C)(C)c2ccccc21 [compound 1502, 1,3,3-trimethyl-2-[(E)-2-[(3E)-3-(2-[(2E)-1,3,3-trimethyl-2,3-dihydro-1H-indol-2-ylidene]ethylidene}−2-[4-(18-([2-(trimethylazaniumyl)ethylhosphonato]oxy)octadecyl)phenyl]cyclohex-1-en-1-yl]ethenyl]-3H-indol-1-ium] | 20.90 ± 2.57 | 9.21 ± 0.86 | 69.88 ± 3.32 | 69.88 | 33.95 | 13.16 | 446.66 | 0.08 | 0.08 | time at which uptake into the cancer was first seen (MDA-MB-231 breast cancer [2]): 4.5 h; time of peak tumor uptake (MDA-MB-231 breast cancer [2]): 24 h
C[N+](C)(C)CCOP(=O)([O-])OCCCCCCCCCCCCCCCCCCc1ccc(I)cc1 [NM404, 18-(p-Iodophenyl)octadecylphosphocholine] | 15.42 ± 0.41 | 4.60 ± 0.28 | 79.99 ± 0.22 | 79.99 |  | 43.66 | 4333.63 |  | 0.02 | binding to fatty acid-free human serum albumin [4]: 96%; Clearance [3, 9]: 0.333 mL/min; MRT [3, 9]: 99.2 h; logD at 48 h (Log D determination): 2.07; time at which tumor uptake was seen (MDA-MB-231 breast cancer [5]): 24 h; time of peak tumor uptake (MDA-MB-231 breast cancer [5]): 72 h
C[N+](C)(C)CCOP(=O)([O-])OCCCCCCCCCCCCCCCCCCc1ccc(C2=C3C=CC=[N+]3[B-](F)(F)n3cccc32)cc1 [compound 1501, 18-[p-(4,4-difluoro-4-bora-3a,4a-diaza-s-indacene-8-yl)-phenyl]-octadecyl phosphocholine] | 10.25 ± 1.25 | 7.11 ± 0.41 | 82.64 ± 1.62 | 82.64 | 236.07 | 159.64 | 37686.99 | 0.01 | 0.01 | albumin-binding percentage (Albumin [6]; 20% intralipid): 79.32%; albumin-binding percentage (Albumin [6]; no intralipid): 85.93%; lipoprotein percentage of fluorescence intensity (lipoprotein fraction; 20% v/v intralipid): 14.40%; lipoprotein percentage of fluorescence intensity (lipoprotein fraction; no intralipid): 7.33%
